# Data published in ChEMBL document CHEMBL4480465, “Anti-inflammatory Mono- and Dimeric Sorbicillinoids from the Marine-Derived Fungus Trichoderma reesei 4670” (J Nat Prod, 2019).
# The source made the active and inactive calls. The rule behind the calls is not given here.
# Tests used:
# RAW264.7 [1] = experiment: Antiinflammatory activity against mouse RAW264.7 cells assessed as inhibition of LPS-induced nitric oxide production measured after 24 hrs; type: functional, cell-based; settings: RAW264.7, 24 h
# Method in brief: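 RAW264.7 cells seeded at 5 × 10^4 per well and grown 24 h, then given LPS (1 μg/mL) together with graded compound concentrations (DMSO stocks) for 24 h. NO in the medium was read with nitric oxide detection reagents I and II, measuring absorbance at 540 nm. IC50 came from normalized response–variable slope curve fits, mean of n = 3.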
# RAW264.7 [2] = experiment: Cytotoxicity against mouse RAW264.7 cells by MTT assay; type: cell-based
# MCF7 = experiment: Cytotoxicity against human MCF7 cells by MTT assay; type: functional, cell-based
# HepG2 = experiment: Cytotoxicity against human HepG2 cells by MTT assay; type: functional, cell-based
# HeLa = experiment: Cytotoxicity against human HeLa cells by MTT assay; type: functional, cell-based
SMILES,IC50 (RAW264.7 [1]),IC50 (RAW264.7 [2]),Activity (MCF7),Activity (HepG2),Activity (HeLa)
Cc1cc(C(=O)CC/C=C/CO)c(O)cc1O,0.94 µM,> 50 µM,inactive,inactive,inactive
C/C=C/C=C/C(O)=C1\C(=O)C(C)=C(O)[C@@]2(C)O[C@@]3(O)[C@@](C)(O)CC4=C(O[C@H](/C=C/C)CC4=O)[C@@]3(C)[C@@H]12,32 µM,> 50 µM,inactive,inactive,inactive
C/C=C/C=C/C(O)=C1/C(=O)C(C)=C(O)[C@@]2(C)O[C@@]3(O)[C@@](C)(O)CC(C(=O)CC/C=C/C)=C(O)[C@@]3(C)[C@@H]12,5.9 µM,> 50 µM,inactive,inactive,inactive
CC1=C(O)[C@@]2(C)O[C@@]3(O)[C@@](C)(O)C\C(=C(O)/C=C/C=C/CO)C(=O)[C@@]3(C)[C@H]2\C(=C(O)/C=C/C=C/CO)C1=O,> 50 µM,> 50 µM,inactive,inactive,inactive
C/C=C/CCC(=O)C1=C(O)[C@@]2(C)[C@H]3\C(=C(O)/C=C/C=C/CO)C(=O)C(C)=C(O)[C@@]3(C)O[C@@]2(O)[C@@](C)(O)C1,22 µM,> 50 µM,inactive,inactive,inactive
CC1=C(O)[C@@]2(C)O[C@@]3(O)[C@@](C)(O)CC(C(=O)CC/C=C/CO)=C(O)[C@@]3(C)[C@H]2\C(=C(O)/C=C/C=C/CO)C1=O,24 µM,> 50 µM,inactive,inactive,inactive
C/C=C/C=C/C(O)=C1\C[C@](C)(O)[C@]2(O)O[C@]3(C)C(O)=C(C)C(=O)/C(=C(O)/C=C/C=C/C)[C@@H]3[C@]2(C)C1=O,9.9 µM,> 50 µM,inactive,inactive,inactive
C/C=C/C=C/C(O)=C1\C[C@](C)(O)[C@]2(O)O[C@]3(C)C(O)=C(C)C(=O)/C(=C(O)/C=C/C=C/CO)[C@@H]3[C@]2(C)C1=O,6.1 µM,> 50 µM,inactive,inactive,inactive
C/C=C/C=C/C(O)=C1/C(=O)[C@]2(C)C(=O)[C@@](C)(O)[C@H]1[C@@H]1CC(=O)N(C)[C@@H]12,> 50 µM,> 50 µM,inactive,inactive,inactive
C/C=C/C=C/C(O)=C1\C(=O)C(C)=C(O)[C@@]2(C)O[C@@]3(O)[C@@](C)(O)CC4=C(O[C@@H](/C=C/C)CC4=O)[C@@]3(C)[C@@H]12,22 µM,> 50 µM,inactive,inactive,inactive
Cc1cc2c(c(C)c1O)O[C@H](CCCO)CC2=O,38 µM,> 50 µM,inactive,inactive,inactive

# The next lines start with results.
IC50 (RAW264.7 [1]),SMILES,IC50 (RAW264.7 [2]),Activity (MCF7),Activity (HepG2),Activity (HeLa)
6.1 µM,Cc1c(O)c(O)cc(C(=O)CC/C=C/CO)c1O,> 50 µM,inactive,inactive,inactive
> 50 µM,Cc1cc(C(=O)CC/C=C/C(=O)O)c(O)cc1O,> 50 µM,inactive,inactive,inactive
41 µM,COc1ccc2c(c1)c(CC(=O)O)c(C)n2C(=O)c1ccc(Cl)cc1 [INDOMETHACIN],> 50 µM,,,
3.3 µM,C/C=C/C=C/C(=O)c1c(O)c(C)cc(C)c1O,> 50 µM,inactive,inactive,inactive
> 50 µM,Cc1cc(C(=O)CCC(=O)O)c(O)c(C)c1O,> 50 µM,inactive,inactive,inactive
> 50 µM,Cc1cc(C(=O)CCC(=O)O)c(O)cc1O,> 50 µM,inactive,inactive,inactive
6.8 µM,Cc1cc(C(=O)/C=C/C=C/CO)c(O)c(C)c1O,> 50 µM,inactive,inactive,inactive
8.5 µM,Cc1cc2c(c(C)c1O)O[C@H](/C=C/CO)CC2=O,> 50 µM,inactive,inactive,inactive
14 µM,C/C=C/CCC(=O)c1cc(C)c(O)cc1O [SOHIRNONE A],> 50 µM,inactive,inactive,inactive
> 50 µM,Cc1cc(C(=O)CCCCCO)c(O)cc1O,> 50 µM,inactive,inactive,inactive
12 µM,C/C=C/[C@@H](O)CC(=O)c1cc(C)c(O)cc1O,> 50 µM,inactive,inactive,inactive
2.9 µM,Cc1cc(C(=O)CC/C=C/CO)c(O)c(C)c1O,> 50 µM,inactive,inactive,inactive
> 50 µM,Cc1c(O)ccc(C(=O)C[C@@H]2CC[C@H]([C@H](C)O)O2)c1O,> 50 µM,inactive,inactive,inactive
13 µM,C/C=C/CCCc1cc(C)c(O)cc1O,> 50 µM,inactive,inactive,inactive
